Test system: MS2 coat protein
Test: apparent Kd, MS2 coat protein; higher = weaker binding; RNA-MaP array; FMN 200 µM where present
Outline: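 Apparent Kd: the median of filtered binding-curve fits from single clusters. Designs were transcribed on Illumina sequencing-chip clusters by stalled E. coli RNA polymerase and titrated with SNAP-549-labelled MS2 coat protein from 0.7 or 1.5 nM, doubling to 3 µM, in 100 mM Tris-HCl pH 7.5, 80 mM KCl, 4 mM MgCl2, BSA, DTT, yeast tRNA and Tween-20. Each series ran without and then with constant ligand, and green signal was normalised to red-channel RNA signal and control-cluster median Fmax.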

[1] = designed as: OFF switch for flavin mononucleotide, no ligand
[2] = ligand present: flavin mononucleotide, designed as: OFF switch for flavin mononucleotide
[3] = designed as: ON switch for flavin mononucleotide, no ligand
[4] = ligand present: flavin mononucleotide, designed as: ON switch for flavin mononucleotide

AGAACUGAUAGAGGAUAUGUUUUACAUGAGGAUCACCCAUGUGUACAAGGAUCAAUAUAUUUGUUACAGAAGGCUAUUAGUGAG
apparent Kd [1]: 11.8 nM
apparent Kd [2]: 18.7 nM

CAAUUGGCACAGAAGGGUGACAUGAGGAUCACCCAUGUAGCGUGGCACUCAGGAGAAGCCACGCCACAGGAUAUGUGCGGGCAC
apparent Kd [3]: 34.6 nM
apparent Kd [4]: 41.6 nM

CACAAUCUAUCUGAGGAUAUCAUGAAAAAAACAUGAGGAUCACCCAUGUGCAGGAAAACUGCAUAUGAGAAGGCAGAUAGAUUGG
apparent Kd [3]: 658 nM
apparent Kd [4]: 28.3 nM

GACAUACAUGAGGAUCACCCAUGUUCAGGCGAACAAGGAUAUGUGUGGAAACCAUACUAUACAGAAGGUGUCUGUC
apparent Kd [3]: 63.1 nM
apparent Kd [4]: 38.8 nM

AAUAUAUUAAGUGAGGAUAUCAUAGAAAAAACAUGAGGAUCACCCAUGUGGGAAACCUGGUCGGGUGAGAAGGCACUUAAUAUAU
apparent Kd [3]: 992 nM
apparent Kd [4]: 88.4 nM

GGGUACAACGGAGGAUAUCAUGUAAAUACAUGAGGAUCACCCAUGUCGAUGGAGACAUCGGAGAUUGAGAAGGCCGAUGUACCG
apparent Kd [3]: 160 nM
apparent Kd [4]: 8.88 nM

GUCUCGAUGUAAGGAUAUGCAGUGGAUAACACUGCAGAAGGUACAUGAGGAUCACCCAUGUAUAUGAAAGAUAAUAAACGAGAC
apparent Kd [1]: 14.4 nM
apparent Kd [2]: 19.8 nM

AAAAAGGCAGGAUAUGCAUACACACAAAAAAAAAAACUGGGACAUGAGGAUCACCCAUGUAGAAGGGCCAAAAA
apparent Kd [1]: 29.4 nM
apparent Kd [2]: 25.9 nM

GAGCUGUGAGGAUAUAAACCUGUGGGCUCAACCUAGCGGGUUUAGAAGGCACAUGAGGAUCACCCAUGUCCCAA
apparent Kd [1]: 26 nM
apparent Kd [2]: 262 nM

CUUUUGUGAGGAUAUCAGUAGUAAUACAAUAGUAUUACUACUGAGAAGGCACAUGAGGAUCACCCAUGUUCUUC
apparent Kd [1]: 25.5 nM
apparent Kd [2]: 68.2 nM

UGUGCGUUGAUCUUCGAUCGGAGUACAUGAGGAUCACCCAUGUAGGAUAUUCAAAGACGCAGAUAGAAGAAGGACAUCGGUUUA
apparent Kd [1]: 11.9 nM
apparent Kd [2]: 11.1 nM

UAAUAUUUAUGAUAUUAUUACAUUAGAAGGCUAGACAUGUGGAUACAUGAGGAUCACCCAUGUAUAGAGGAUAUAGACAUAUAU
apparent Kd [1]: 31.8 nM
apparent Kd [2]: 53.6 nM

UUUUCUUUUGUGAGGAUAUACUUGUUUUUUUUUUUGUAGAAGGCACAUGAGGAUCACCCAUGUUUUCUUUUCUG
apparent Kd [1]: 17.1 nM
apparent Kd [2]: 19.4 nM

GUCAGCUCGUGAGGAUAUACAUGUGCUGGAGACAGCACUAUUAAGAUCACAUGAGGAUCACCCAUGUAGAAGGCACGAGCUGAU
apparent Kd [1]: 50.4 nM
apparent Kd [2]: 620 nM

UUACCACAUGAGGAUCACCCAUGUCAGGAUAUACUAUUAACUACAUUUUCUUAUUUUAGUAGAAGGGACACUUU
apparent Kd [1]: 26 nM
apparent Kd [2]: 23.1 nM

GUCGGAAACGACAAAAGUAGCAUAGGAGAAGGUUCAUUAAACAUGAGGAUCACCCAUGUAAUUGGGAAGGAUAUCCUAUGCUAC
apparent Kd [3]: 16.2 nM
apparent Kd [4]: 9.16 nM

AUACACUAAGUGAGGAUAUCGAUUUCUUUAAGGAUCGAGAAGGCACAUGAGGAUCACCCAUGUUUGACGUGAAU
apparent Kd [1]: 34.4 nM
apparent Kd [2]: 75.8 nM

GUCAGCUCGUGAGGAUAUACAACACUGCUUCGGCAGGGUAUUAAGAUCACAUGAGGAUCACCCAUGUAGAAGGCACGAGCUGAU
apparent Kd [1]: 12.7 nM
apparent Kd [2]: 173 nM

GAAGGCUGGUAGAAGGAUCCUCACAUGAGGAUCACCCAUGUAACAGCGGAUAGGAUAUACCGUCUUUCAUGUUGGUCUCCCUAA
apparent Kd [3]: 461 nM
apparent Kd [4]: 46.5 nM

CGAGAGGCAGGAUAUAGUAUUUGCGACAUGAGGAUCACCCAUGUAUAUACAGUCGCUCCGUUAGAAGGGCCAUUUC
apparent Kd [1]: 22.8 nM
apparent Kd [2]: 33.2 nM
